The test system of experiment [1] is MCF7. Briefly: Potency index, ratio of IC50 of (E/Z)-2-(2-((2-nitro-9H-fluoren 9-ylidene)methyl)phenoxy)ethan-1-amine to IC50 of compound for antiproliferative activity against ER-positive human MCF7 cells assessed as reduction in cell growth incubated for 48 hrs by MTT assay. It counts as functional.
Experiment [2] has as its system MCF7. As to the kind of experiment: Inhibition of colony formation in ER-positive human MCF7 cells at 1 uM supplemented with fresh medium containing compound every 72 hrs for 2 weeks by crystal violet staining based assay. It counts as functional, cell-based. Summed up: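 Clonogenic assay: 800 cells per well seeded, treated after 24 h with 1 μM or DMSO vehicle, medium with compound renewed every 72 h for 2 weeks; PBS wash, 0.01% crystal violet 10 min, whole-well density digitally quantified; triplicate, one-way ANOVA, SD error bars.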

Experiment [3] relates to MCF7. Briefly: Induction of apoptosis in ER-positive human MCF7 cells assessed as decrease in cytosolic Bax level at 5 uM incubated for 48 hrs by Western blot analysis. It counts as functional, cell-based. The procedure, abridged: (§1)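 Western blot of MCF-7 (and MDA-MB-231 for cytosolic fractions) cells exposed to 5 μM over 0-48 h; 30 µg protein per lane on SDS-PAGE, PVDF transfer, 5% milk block, overnight primary antibodies (total Bax, p-Bax, active Bax 6A7, cytochrome C), ECL detection; cytosolic fraction used for cytochrome c and Bax.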
A general note: Immunoblotting shows a protein as a band on a membrane.

Experiment [4] relates to MCF7. Briefly: Induction of apoptosis in ER-positive human MCF7 cells assessed as upregulation of PARP1 cleavage incubated for 48 hrs by Western blot analysis. The experiment is classed as functional, cell-based. Summed up:
(§2)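 Western blot: cells harvested after treatment, lysates quantified by Bradford (BSA standard), 30 µg protein resolved by SDS-PAGE, transferred to PVDF, blocked in 5% nonfat milk, probed overnight with anti-PARP-1, anti-cleaved PARP-1 or anti-cyclin D1 (1:1,000) and β-actin loading control; ECL visualization.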

In experiment [5] the test system is MDA-MB-231. As to the kind of experiment: Induction of apoptosis in triple-negative human MDA-MB-231 cells assessed as decrease in cytosolic Bax level at 5 uM incubated for 48 hrs by Western blot analysis. It counts as functional, cell-based. Summed up:
as §1

Experiment [6] concerns MDA-MB-231. Briefly: Potency index, ratio of SMBA1 IC50 to compound IC50 for antiproliferative activity against triple negative human MDA-MB-231 cells assessed as reduction in cell growth incubated for 48 hrs by MTT assay. The experiment is classed as functional.
Experiment [7] concerns MDA-MB-231. As to the kind of experiment: Antiproliferative activity against triple negative human MDA-MB-231 cells assessed as reduction in cell growth incubated for 48 hrs by MTT assay. The note with it: MDA-MB-231, 48 h. The experiment is classed as functional, cell-based. Summed up:
(§3)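 MTT viability: MCF-7 and MDA-MB-231 seeded 1×10^4 cells/well, exposed to DMSO or 0.01-100 μM for 48 h; MTT (5 mg/mL in PBS) added 4 h, formazan dissolved in DMSO, OD 550 nm; quadruplicate wells; IC50 fitted for compounds giving >50% inhibition at 10 µM; at least three independent experiments.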

Experiment [8] concerns MDA-MB-231. Briefly: Induction of apoptosis in triple-negative human MDA-MB-231 cells assessed as downregulation of cyclin D1 level incubated for 48 hrs by Western blot analysis. It counts as functional, cell-based. The procedure, abridged:
as §2

The test system of experiment [9] is MCF7. As to the kind of experiment: Antiproliferative activity against ER-positive human MCF7 cells assessed as reduction in cell growth incubated for 48 hrs by MTT assay. The conditions noted are these: MCF7, 48 h. The experiment is classed as functional, cell-based. The procedure, abridged: as §3
The subject of experiment [10] is MDA-MB-231. Briefly: Antiproliferative activity against triple negative human MDA-MB-231 cells assessed as reduction in cell growth at 1 uM incubated for 48 hrs by MTT assay relative to control. It counts as functional. The note with it: MDA-MB-231, 48 h. Summed up: as §3
Experiment [11] concerns MCF7. Briefly: Induction of apoptosis in ER-positive human MCF7 cells assessed as upregulation of caspase3 cleavage incubated for 48 hrs by Western blot analysis. It counts as functional, cell-based.

Each structure is given as a SMILES string. Active and inactive are the calls of the source. The rule behind the calls is not given here.

For orientation: inhibition means the share of the control response that was lost under treatment. The term IC50 denotes the concentration needed to halve the response being measured.

With `NCCOc1ncccc1C=C1c2ccccc2-c2ccc([N+](=O)[O-])cc21`, the entries for the “Ratio IC50” value in the experiment on MCF7 [1] and in the experiment with MDA-MB-231 [6] were 40 - 60 and 80 - 130, respectively. In addition, in the experiment with MCF7 [2], the inhibition result is “Active”. Also, the result in the experiment on MCF7 [3] and with MDA-MB-231 [5] was Active. For the same compound, the Activity entry with MCF7 [4], in the experiment on MDA-MB-231 [8] and in the experiment on MCF7 [11] was “Dose-dependent effect” each time. For the same compound, the values for the IC50 with MDA-MB-231 [7] and in the experiment on MCF7 [9] were 70 nM and 60 nM, respectively. Further, in the experiment on MDA-MB-231 [10], the inhibition at 1 µM is greater than 50%.

These data come from ChEMBL document CHEMBL4364270, “Structure-activity relationship studies on Bax activator SMBA1 for the treatment of ER-positive and triple-negative breast cancer” (Eur J Med Chem, 2019).
